Screens from PubChem BioAssay.
Shown are actives, neighbours in structure and some others; about 3.5% of the full set was active somewhere.
MrgX1 antagonist: blocks BAM8-22 activation of human MrgX1 receptor. MRGX1-HEK293 calcium flux, Fluo-4, BAM8-22 antagonism; stronger effect = lower value. 1.3% of 310,000 active. AID 588676. Q96LB2. B-score at 10 µM;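 active = calcium-response B-score plate-corrected more than 3 library SD below zero, starting fluorescence within 5 deviations, no agonist response on first addition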;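 note: peak minus trough fluorescence over baseline after final BAM8-22 challenge near maximal dose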
Target sequence (Q96LB2 whole entry, looked up): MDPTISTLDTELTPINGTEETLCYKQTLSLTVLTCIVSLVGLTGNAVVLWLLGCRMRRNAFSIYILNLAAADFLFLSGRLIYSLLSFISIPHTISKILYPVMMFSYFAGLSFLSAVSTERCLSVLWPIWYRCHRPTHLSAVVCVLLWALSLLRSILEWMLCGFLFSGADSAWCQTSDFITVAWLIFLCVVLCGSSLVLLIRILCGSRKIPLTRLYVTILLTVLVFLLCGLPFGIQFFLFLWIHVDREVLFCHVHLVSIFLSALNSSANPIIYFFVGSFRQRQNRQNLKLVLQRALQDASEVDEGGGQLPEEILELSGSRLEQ
RGS4 inh: human RGS4 inhibition; P49798; HEK293 M3R/RGS4 inducible, Fluo-4 calcium flux; stronger effect = higher value; triggered by carbachol at its EC20; B-score at 10 µM; 0.45% of 310,000 active; AID 463165;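 active = B-score, a plate-corrected calcium signal, over three deviations above library mean, with baseline fluorescence within five deviations of library mean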;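 note: RGS4 expression induced by doxycycline in cells with stable M3 receptor; B-score is computed from the integrated fluorescence ratio over baseline after carbachol; higher B-score means a larger calcium signal and so more RGS4 inhibition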
Target sequence (P49798 whole entry, looked up): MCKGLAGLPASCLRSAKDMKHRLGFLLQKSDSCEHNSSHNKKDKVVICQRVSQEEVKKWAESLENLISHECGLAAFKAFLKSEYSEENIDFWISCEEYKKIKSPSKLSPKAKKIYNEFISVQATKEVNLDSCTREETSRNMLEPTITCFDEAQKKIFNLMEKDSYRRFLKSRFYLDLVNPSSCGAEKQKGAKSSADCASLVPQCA
MrgX1 PAM: human MrgX1 positive allosteric modulation, primary screen; Q96LB2; MrgX1-HEK293, Fluo-4 calcium flux, FDSS; stronger effect = higher value; B-score at 10 µM; 0.63% of 310,000 active;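 active = plate-corrected calcium response at least 3 library SD above typical, normal starting fluorescence, not activating the receptor alone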;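 note: compound read alongside a low EC10 to EC30 dose of BAM8-22 agonist; peak minus trough fluorescence over baseline measured at the second addition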
RGS4 act: RGS4 potentiation or activation; HEK293 M3R/inducible RGS4, carbachol calcium flux Fluo4; stronger effect = lower value; B-score at 10 µM; 0.92% of 310,000 active; AID 463111;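 active = B-score of the integrated calcium signal more than 4 SD below the library mean, with starting fluorescence not abnormally high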;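 note: negative B-score means reduced calcium response which marks RGS4 activation or potentiation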
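Detection: kinetic calcium fluorescence imaging with Fluo4-AM dye, 2 µM / Material: HEK293 cells with stable M3R and inducible RGS4 / Schedule: recording 10 s baseline at 1 Hz, 100 s post-agonist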
MrgX1 ag: agonists of human MrgX1 receptor; B-score at 10 µM; Q96LB2; 0.44% of 310,000 active; MrgX1-HEK293 cells, Fluo-4 calcium fluorescence, agonist mode; stronger effect = higher value;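 active = calcium response B-score plate-corrected fluorescence ratio at least 3 library SD, with starting fluorescence B-score inside 5 SD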
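times = overnight plating, then 30 min 37 °C plus 30 min room-temperature dye loading | assay system = stable human MrgX1 HEK293 cell line | input = fifteen thousand cells per well | signal = kinetic calcium dye fluorescence, Fluo-4 NW | dosing = compound delivered in addition one of three | read-out = B-scored fluorescence response ratio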
An asterisk follows results filed as active; i = inactive; x = not tested or not shown.

SMILES | MrgX1 antagonist | RGS4 inh | MrgX1 PAM | RGS4 act | MrgX1 ag
CN(C(=O)c1ccccc1OC1CCN(S(C)(=O)=O)CC1)C1CCOC1 (centres undefined) | i | i | i | i | i
Cc1cc(NCc2ccccc2)nc(N2CCOCC2)n1 | i | i | i | i | i
CCOc1ccc(N2CC(C(=O)N3CCN(C(=O)c4ccco4)CC3)CC2=O)cc1 (centres undefined) | i | i | i | i | i
COc1ccc(-c2nc(N)n(C(=O)c3cccs3)n2)cc1 | i | i | i | i | i
CCc1nc2ccc(C(=O)N3CCN(c4ccccc4)CC3)cc2nc1CC | i | i | i | i | i
CCC(=O)Nc1ccc(NC(=O)c2ccc3c(c2)OCO3)cc1 | i | i | i | i | i
O=[N+]([O-])c1ccc(O)c(/C=N/NC2=NS(=O)(=O)c3ccccc32)c1 | i | i | 8.5* | i | i
O=C(NCc1cccc(Cl)c1)c1cccc(OC2CCN(C(=O)C3CC3)CC2)c1 | -5.6* | i | i | i | i
O=C1NN(c2ccccc2)C(=O)/C1=C\c1ccccc1 | i | i | i | i | i
COc1ccc(OCC(=O)Nc2ccc(C(=O)Nc3ccccc3C(=O)O)cc2)cc1 | i | i | i | i | i
O=C1CCC(/C=C/c2ccccc2)=NN1Cc1ccccc1 | i | i | 10* | i | i
CSCC[C@H](N)C(=O)NC[C@H]1CC[C@H](C(=O)N[C@@H](Cc2ccccc2)C(=O)O)CC1 | i | i | i | i | i
COc1ccc(CCNC(=O)COC(=O)/C=C/c2ccc(OC)c(OC)c2)cc1 | -4.5* | i | i | i | i
CC(C)NC(=O)NC(=O)COC(=O)c1c2c(nc3ccccc13)CCC2 | i | i | i | -7* | i
Cc1c(NC(=O)Nc2ccc(Cl)cc2)c(=O)n(-c2ccccc2)n1C | -5.9* | i | i | i | i
CC(=O)/C(N=Nc1cc2c(c([N+](=O)[O-])c1C)C(C)(C)CC2(C)C)=C(\C)O | i | i | 9.4* | i | i
COc1ccc(NC(=O)C(Cc2ccccc2)NC(=O)c2ccco2)cc1OC (centres undefined) | i | i | i | i | i
N#C/C(=C\c1ccc(Sc2nc3ccccc3[nH]2)o1)c1ccccc1 | -4.8* | i | i | i | i
O=C1C(=Cc2cccs2)C(=O)c2ccccc21 | i | i | i | i | 32*
COc1ccc(C(=O)O)cc1S(=O)(=O)Nc1ccccc1-c1ccccc1 | i | i | i | i | i
COc1cccc2sc(N(CCN(C)C)C(=O)c3ccc4c(c3)CCCC4)nc12 | i | i | 6.7* | i | i
CSc1ncccc1C(=O)NCCc1ccccc1 | i | i | i | i | i
Cc1cc2c(cc1S(=O)(=O)N(C)c1ccccc1)n(C)c(=O)n2C | i | i | i | i | i
COc1ccc(-c2noc(CCC(=O)N3CCN(c4cc(C)ccc4C)CC3)n2)cc1 | i | i | i | -7* | i
COc1cccc(/C=C/C(=O)c2cccc([N+](=O)[O-])c2)c1 | i | i | i | i | 38*
SMILES | MrgX1 antagonist | RGS4 inh | MrgX1 PAM | RGS4 act | MrgX1 ag
CCOC(=O)c1sc2cc([N+](=O)[O-])cc(SCC(=O)OC)c2c1N | -5.7* | i | i | i | i
O=C(CCS(=O)(=O)Cc1ccc(Cl)cc1)NCCCN1CCN(c2ccccc2F)CC1 | i | i | i | -10* | i
Cn1c(=O)n(CCc2ccccc2)c(=O)c2c1nc1n2CCCN1CCc1ccccc1 | i | i | i | -7.7* | i
CCCc1c(C)nc(N2CCN(c3ccccc3F)CC2)[nH]c1=O | i | i | i | i | i
O=C(CN1C(=O)NC2(CCCC2)C1=O)N1CCN(c2cccc(C(F)(F)F)c2)CC1 | i | i | i | i | i
COc1ccc(Oc2c(C(F)(F)F)oc3cc(OCC(=O)O)ccc3c2=O)cc1 | i | i | i | i | i
Cc1cccc(NC(=S)NNC(=O)COc2ccc(Cl)cc2Cl)c1 | i | i | 10* | i | i
O=C(c1ccccc1)N1CCN(Cc2ccccc2)CC1 | i | i | i | i | i
CC(C)CNC(=O)CN(c1cccc(Cl)c1)S(C)(=O)=O | i | i | i | i | i
Cc1ccc(NC(=O)CCNS(=O)(=O)c2ccc3[nH]c(=O)oc3c2)cc1N(C)C | i | i | i | i | i
CCCCNC(=O)c1sc(=S)n2c1[nH]c(=O)c1ccccc12 | i | i | i | i | 63*
Cc1oc(-c2cccc(Cl)c2)nc1CN1CCCC(C(=O)NC(C)c2ccc3c(c2)OCCO3)C1 (centres undefined) | i | i | i | -7* | i
Cn1c2ccccc2c(=O)c2c(=O)n(-c3ccccc3)c(C3CCCCC3)nc21 | i | i | i | i | i
CCOc1ccc(C2C=C(c3ccc(C)cc3)Nc3ncnn32)cc1 (centres undefined) | i | i | i | i | 30*
CCN1C(=O)[C@H]2[C@@H](c3ccc(-c4ccccc4)cc3)N3CCC[C@@]3(C(=O)OC)[C@H]2C1=O | i | i | i | i | i
Cc1cc(C)cc(OCC(=O)NNC(=S)NC(=O)C2CC2)c1 | i | i | i | i | 32*
Cc1ccc(NS(=O)(=O)N(C)C)cc1 | i | i | i | i | i
CC1=NOC(=O)/C1=C/c1ccc(N(C)C)cc1 | i | i | i | i | 46*
CCOc1cc(/C=C2/C(=N)N3N=C(CC)SC3=NC2=O)ccc1OC(=O)c1ccco1 | i | i | i | i | 34*
Cc1cccc(-c2nnc(-c3cccc(NC(=O)Cc4cccs4)c3)o2)c1 | i | i | i | -7.4* | i
Cc1ccc(C(O)(CCN2CCCCC2)c2ccccc2)cc1 (centres undefined) | i | i | i | -7.6* | i
Clc1cccc(NCc2cn3cccnc3n2)c1 | i | i | i | i | i
CCOC(=O)N1CCN(C(=O)CSCc2ccc(Br)cc2)CC1 | i | i | i | i | i
Cc1cc2nc3ccc(=[N+](C)C)cc-3sc2cc1N | x | i | x | -8.4* | x
Cc1cccc(CN2C(=O)CCSc3ccc(Cl)cc32)c1 | i | i | i | i | i
